# According to ChEMBL document CHEMBL1159061, “Synthesis and biological properties of iron chelators based on a bis-2-(2-hydroxy-phenyl)-thiazole-4-carboxamide or -thiocarboxamide (BHPTC) scaffold” (Bioorg Med Chem, 2010):
# Test system: SK-OV-3
# Test: Antiproliferative activity against human SKOV3 cells at 1 uM after 72 hrs by MTS assay
# Type: functional
# Details: SK-OV-3, 72 h
# In short: (§1)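 Cells grown under 5% CO2: KB and HepG2 in DMEM with 10% FCS, penicillin, streptomycin and fungizone; HCT116, HT29, HCT15, MCF7, MCF7R, SK-OV3, PC-3, A549, HL60, K562 and SF268 in RPMI. Cells were plated in 96-well plates and dosed 24 h later from DMSO stocks (controls 1% DMSO final). After 72 h, MTS was added for 3 h at 37 °C and absorbance read at 490 nm. Inhibition = (1 − OD treated/OD control)×100, in triplicate.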
row,SMILES,inhibition at 1 µM [%]
1,COC(=O)c1ccc(O)c(-c2nc(C(=S)NCCOCCOCCNC(=S)c3csc(-c4cc(C(=O)OC)ccc4O)n3)cs2)c1,10

# Test system: HepG2
# Test: Antiproliferative activity against human HepG2 cells at 10 uM after 72 hrs by MTS assay
# Type: functional
# Details: HepG2, 72 h
# In short: as §1
row,SMILES,inhibition at 10 µM [%]
1,COC(=O)c1ccc(O)c(-c2nc(C(=S)NCCOCCOCCNC(=S)c3csc(-c4cc(C(=O)OC)ccc4O)n3)cs2)c1,43

# Test system: A549
# Test: Antiproliferative activity against human A549 cells at 1 uM after 72 hrs by MTS assay
# Type: functional
# Details: A549, 72 h
# In short: as §1
row,SMILES,inhibition at 1 µM [%]
1,COC(=O)c1ccc(O)c(-c2nc(C(=S)NCCOCCOCCNC(=S)c3csc(-c4cc(C(=O)OC)ccc4O)n3)cs2)c1,8

# Test system: PC-3
# Test: Antiproliferative activity against human PC3 cells at 1 uM after 72 hrs by MTS assay
# Type: functional
# Details: PC-3, 72 h
# In short: as §1
row,SMILES,inhibition at 1 µM [%]
1,COC(=O)c1ccc(O)c(-c2nc(C(=S)NCCOCCOCCNC(=S)c3csc(-c4cc(C(=O)OC)ccc4O)n3)cs2)c1,10

# Test system: K562
# Test: Antiproliferative activity against human K562 cells at 1 uM after 72 hrs by MTS assay
# Type: functional
# Details: K562, 72 h
# In short: as §1
row,SMILES,inhibition at 1 µM [%]
1,COC(=O)c1ccc(O)c(-c2nc(C(=S)NCCOCCOCCNC(=S)c3csc(-c4cc(C(=O)OC)ccc4O)n3)cs2)c1,1

# Test system: SK-OV-3
# Test: Antiproliferative activity against human SKOV3 cells at 10 uM after 72 hrs by MTS assay
# Type: functional
# Details: SK-OV-3, 72 h
# In short: as §1
row,SMILES,inhibition at 10 µM [%]
1,COC(=O)c1ccc(O)c(-c2nc(C(=S)NCCOCCOCCNC(=S)c3csc(-c4cc(C(=O)OC)ccc4O)n3)cs2)c1,45

# Test system: A549
# Test: Antiproliferative activity against human A549 cells at 10 uM after 72 hrs by MTS assay
# Type: functional
# Details: A549, 72 h
# In short: as §1
row,SMILES,inhibition at 10 µM [%]
1,COC(=O)c1ccc(O)c(-c2nc(C(=S)NCCOCCOCCNC(=S)c3csc(-c4cc(C(=O)OC)ccc4O)n3)cs2)c1,98

# Test system: SF-268
# Test: Antiproliferative activity against human SF268 cells at 10 uM after 72 hrs by MTS assay
# Type: functional
# Details: SF-268, 72 h
# In short: as §1
row,SMILES,inhibition at 10 µM [%]
1,COC(=O)c1ccc(O)c(-c2nc(C(=S)NCCOCCOCCNC(=S)c3csc(-c4cc(C(=O)OC)ccc4O)n3)cs2)c1,62

# Test system: SF-268
# Test: Antiproliferative activity against human SF268 cells at 1 uM after 72 hrs by MTS assay
# Type: functional
# Details: SF-268, 72 h
# In short: as §1
row,SMILES,inhibition at 1 µM [%]
1,COC(=O)c1ccc(O)c(-c2nc(C(=S)NCCOCCOCCNC(=S)c3csc(-c4cc(C(=O)OC)ccc4O)n3)cs2)c1,0

# Test system: HCT-15
# Test: Antiproliferative activity against human HCT15 cells at 10 uM after 72 hrs by MTS assay
# Type: functional
# Details: HCT-15, 72 h
# In short: as §1
row,SMILES,inhibition at 10 µM [%]
1,COC(=O)c1ccc(O)c(-c2nc(C(=S)NCCOCCOCCNC(=S)c3csc(-c4cc(C(=O)OC)ccc4O)n3)cs2)c1,42

# Test system: KB
# Test: Antiproliferative activity against human KB cells at 10 uM after 72 hrs by MTS assay
# Type: functional
# Details: not given
# In short: as §1
row,SMILES,inhibition at 10 µM [%]
1,COC(=O)c1ccc(O)c(-c2nc(C(=S)NCCOCCOCCNC(=S)c3csc(-c4cc(C(=O)OC)ccc4O)n3)cs2)c1,58

# Test system: HL-60
# Test: Antiproliferative activity against human HL60 cells at 1 uM after 72 hrs by MTS assay
# Type: functional
# Details: HL-60, 72 h
# In short: as §1
row,SMILES,inhibition at 1 µM [%]
1,COC(=O)c1ccc(O)c(-c2nc(C(=S)NCCOCCOCCNC(=S)c3csc(-c4cc(C(=O)OC)ccc4O)n3)cs2)c1,0

# Test system: HepG2
# Test: Antiproliferative activity against human HepG2 cells at 1 uM after 72 hrs by MTS assay
# Type: functional
# Details: HepG2, 72 h
# In short: as §1
row,SMILES,inhibition at 1 µM [%]
1,COC(=O)c1ccc(O)c(-c2nc(C(=S)NCCOCCOCCNC(=S)c3csc(-c4cc(C(=O)OC)ccc4O)n3)cs2)c1,0

# Test system: HL-60
# Test: Antiproliferative activity against human HL60 cells at 10 uM after 72 hrs by MTS assay
# Type: functional
# Details: HL-60, 72 h
# In short: as §1
row,SMILES,inhibition at 10 µM [%]
1,COC(=O)c1ccc(O)c(-c2nc(C(=S)NCCOCCOCCNC(=S)c3csc(-c4cc(C(=O)OC)ccc4O)n3)cs2)c1,52

# Test system: MCF7
# Test: Antiproliferative activity against doxorubicin-resistant human MCF7 cells at 10 uM after 72 hrs by MTS assay
# Type: functional
# Details: MCF7, 72 h
# In short: as §1
row,SMILES,inhibition at 10 µM [%]
1,COC(=O)c1ccc(O)c(-c2nc(C(=S)NCCOCCOCCNC(=S)c3csc(-c4cc(C(=O)OC)ccc4O)n3)cs2)c1,64

# Test system: HCT-15
# Test: Antiproliferative activity against human HCT15 cells at 1 uM after 72 hrs by MTS assay
# Type: functional
# Details: HCT-15, 72 h
# In short: as §1
row,SMILES,inhibition at 1 µM [%]
1,COC(=O)c1ccc(O)c(-c2nc(C(=S)NCCOCCOCCNC(=S)c3csc(-c4cc(C(=O)OC)ccc4O)n3)cs2)c1,1

# Test system: MCF7
# Test: Antiproliferative activity against human MCF7 cells at 1 uM after 72 hrs by MTS assay
# Type: functional
# Details: MCF7, 72 h
# In short: as §1
row,SMILES,inhibition at 1 µM [%]
1,COC(=O)c1ccc(O)c(-c2nc(C(=S)NCCOCCOCCNC(=S)c3csc(-c4cc(C(=O)OC)ccc4O)n3)cs2)c1,0

# Test system: HT-29
# Test: Antiproliferative activity against human HT-29 cells at 1 uM after 72 hrs by MTS assay
# Type: functional
# Details: HT-29, 72 h
# In short: as §1
row,SMILES,inhibition at 1 µM [%]
1,COC(=O)c1ccc(O)c(-c2nc(C(=S)NCCOCCOCCNC(=S)c3csc(-c4cc(C(=O)OC)ccc4O)n3)cs2)c1,0

# Test system: not listed separately
# Test: Induction of iron chelating activity by calcein fluorescence assay
# Type: physicochemical
# Details: not given
# In short: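 Cell-free calcein assay in 20 mM HEPES, 150 mM NaCl, pH 7.3, at 20 °C with orbital stirring. Calcein was quenched with iron(III) for 6 h to maximal quenching. Fluorescence recovery (ex 485/em 520 nm) was followed for 1 h at various chelator concentrations, and the initial dequenching rate was derived from the kinetics. Three independent experiments.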
row,SMILES,IC50 [nM]
1,COC(=O)c1ccc(O)c(-c2nc(C(=S)NCCOCCOCCNC(=S)c3csc(-c4cc(C(=O)OC)ccc4O)n3)cs2)c1,500

# Test system: K562
# Test: Antiproliferative activity against human K562 cells at 10 uM after 72 hrs by MTS assay
# Type: functional
# Details: K562, 72 h
# In short: as §1
row,SMILES,inhibition at 10 µM [%]
1,COC(=O)c1ccc(O)c(-c2nc(C(=S)NCCOCCOCCNC(=S)c3csc(-c4cc(C(=O)OC)ccc4O)n3)cs2)c1,53

# Test system: HCT-116
# Test: Antiproliferative activity against human HCT116 cells at 10 uM after 72 hrs by MTS assay
# Type: functional
# Details: HCT-116, 72 h
# In short: as §1
row,SMILES,inhibition at 10 µM [%]
1,COC(=O)c1ccc(O)c(-c2nc(C(=S)NCCOCCOCCNC(=S)c3csc(-c4cc(C(=O)OC)ccc4O)n3)cs2)c1,69

# Test system: HCT-116
# Test: Antiproliferative activity against human HCT116 cells at 1 uM after 72 hrs by MTS assay
# Type: functional
# Details: HCT-116, 72 h
# In short: as §1
row,SMILES,inhibition at 1 µM [%]
1,COC(=O)c1ccc(O)c(-c2nc(C(=S)NCCOCCOCCNC(=S)c3csc(-c4cc(C(=O)OC)ccc4O)n3)cs2)c1,6

# Test system: HT-29
# Test: Antiproliferative activity against human HT-29 cells at 10 uM after 72 hrs by MTS assay
# Type: functional
# Details: HT-29, 72 h
# In short: as §1
row,SMILES,inhibition at 10 µM [%]
1,COC(=O)c1ccc(O)c(-c2nc(C(=S)NCCOCCOCCNC(=S)c3csc(-c4cc(C(=O)OC)ccc4O)n3)cs2)c1,3

# Test system: MCF7
# Test: Antiproliferative activity against doxorubicin-resistant human MCF7 cells at 1 uM after 72 hrs by MTS assay
# Type: functional
# Details: MCF7, 72 h
# In short: as §1
row,SMILES,inhibition at 1 µM [%]
1,COC(=O)c1ccc(O)c(-c2nc(C(=S)NCCOCCOCCNC(=S)c3csc(-c4cc(C(=O)OC)ccc4O)n3)cs2)c1,0

# Test system: not listed separately
# Test: Antiproliferative activity against human HepaRG cells after 72 hrs by MTT assay
# Type: functional, cell-based
# Details: not given
# In short: (§2)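 Proliferating HepaRG cells at day 4 (seeded at 2.5×10⁴/cm² in William's E, 10% FCS, insulin, glutamine, hydrocortisone) were exposed for 72 h to a concentration series, with or without added iron(III) as each line states. Viability was read by MTT (0.5 mg/L as printed) for 3 h in serum-free medium, DMSO-solubilized formazan at 535 nm, expressed as % of control SDH activity.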
row,SMILES,IC50 [µM]
1,COC(=O)c1ccc(O)c(-c2nc(C(=S)NCCOCCOCCNC(=S)c3csc(-c4cc(C(=O)OC)ccc4O)n3)cs2)c1,42

# Test system: MCF7
# Test: Antiproliferative activity against human MCF7 cells at 10 uM after 72 hrs by MTS assay
# Type: functional
# Details: MCF7, 72 h
# In short: as §1
row,SMILES,inhibition at 10 µM [%]
1,COC(=O)c1ccc(O)c(-c2nc(C(=S)NCCOCCOCCNC(=S)c3csc(-c4cc(C(=O)OC)ccc4O)n3)cs2)c1,10

# Test system: KB
# Test: Antiproliferative activity against human KB cells at 1 uM after 72 hrs by MTS assay
# Type: functional
# Details: not given
# In short: as §1
row,SMILES,inhibition at 1 µM [%]
1,COC(=O)c1ccc(O)c(-c2nc(C(=S)NCCOCCOCCNC(=S)c3csc(-c4cc(C(=O)OC)ccc4O)n3)cs2)c1,5

# Test system: not listed separately
# Test: Antiproliferative activity against human HepaRG cells after 72 hrs by MTT assay in presence of iron(3)
# Type: functional, cell-based
# Details: not given
# In short: as §2
row,SMILES,IC50 [µM]
1,COC(=O)c1ccc(O)c(-c2nc(C(=S)NCCOCCOCCNC(=S)c3csc(-c4cc(C(=O)OC)ccc4O)n3)cs2)c1,50

# Test system: PC-3
# Test: Antiproliferative activity against human PC3 cells at 10 uM after 72 hrs by MTS assay
# Type: functional
# Details: PC-3, 72 h
# In short: as §1
row,SMILES,inhibition at 10 µM [%]
1,COC(=O)c1ccc(O)c(-c2nc(C(=S)NCCOCCOCCNC(=S)c3csc(-c4cc(C(=O)OC)ccc4O)n3)cs2)c1,54
